Bioassay records as filed in PubChem.
The entries come from a sample that favours hits as a whole.
DYRK1A inh – Dyrk1A (rat) kinase inhibition; Q63470; ADP-Glo luminescence, NFATc1 peptide; inhibition, % at 12.5 µM; 310,000 tested, 0.43% active; AID 504441; in the data active = inhibition above about 50%
GSK3B inh – blocks human GSK3beta kinase activity. GST-GSK3beta kinase, ADP-Glo luminescence, 60 min; active compounds read low. AID 2097. 300,000 tested, 0.038% active. activity score (negative = inhibition), % at 10 µM;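 active = more than half of replicate wells score below -50%, meaning over 50% inhibition versus plate controls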
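Test system: GST-tagged human GSK3beta kinase, cell-free; evaluation: activity score scaled between in-plate DMSO and GW8510 controls; measured by: ADP-Glo luminescence; incubation: 60 min reaction, RT; benchmarks: DMSO and 20 µM GW8510; reagent: peptide substrate plus 25 µM ATP (final); medium: Tris/MgCl2 kinase buffer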
GSK3A inh – blocks human GSK-3 alpha kinase; P49840; ADP-Glo luminescence, 60 min; inhibition, % at 10 µM; 320,000 tested, 0.1% active; AID 2650;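 active = more than half of replicates show inhibition above 20%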;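 also: GST-tagged GSK-3 alpha with peptide substrate and 25 µM ATP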
Target sequence (P49840 whole entry, looked up): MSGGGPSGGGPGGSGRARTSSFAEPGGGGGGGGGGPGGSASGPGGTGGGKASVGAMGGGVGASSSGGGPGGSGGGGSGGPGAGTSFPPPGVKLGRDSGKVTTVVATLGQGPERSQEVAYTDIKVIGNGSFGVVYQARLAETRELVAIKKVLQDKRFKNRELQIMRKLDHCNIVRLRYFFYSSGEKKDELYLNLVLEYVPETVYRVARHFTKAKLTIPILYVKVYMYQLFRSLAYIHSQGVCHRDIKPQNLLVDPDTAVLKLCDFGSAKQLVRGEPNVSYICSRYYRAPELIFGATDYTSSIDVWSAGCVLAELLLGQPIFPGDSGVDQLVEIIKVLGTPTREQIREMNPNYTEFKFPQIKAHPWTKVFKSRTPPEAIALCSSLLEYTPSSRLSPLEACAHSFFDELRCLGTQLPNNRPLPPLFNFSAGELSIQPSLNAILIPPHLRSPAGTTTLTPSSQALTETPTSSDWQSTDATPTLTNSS
STK33 kinase inh – human STK33 kinase inhibition | Q9BYT3 | AID 2661 | purified STK33, MBP phosphorylation, ADP-Glo luminescence | inhibition, % at 10 µM | 320,000 tested, 0.073% active;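 active = inhibition at or above 25%, using the most active replicate where run in duplicate; inactive = inhibition below 25%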
Dyrk1A artifact – counter-screen for Dyrk1A inhibitors: ADP-Glo luciferase artifacts | shares compounds with DYRK1A inh | ADP-Glo luciferase artifact assay, no Dyrk1A, luminescence | AC50, µM (doses to about 12 µM) | 1,300 tested, under 10 active;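 active = fitted half-maximal dose AC50 no more than ten times the top valid tested dose, with luminescence dropping as dose rises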
Large screens that a line does not name were inactive (follow-up assays come after a bar, where shown); ! = a repeat was not active.

Cc1nc2c(-c3ccccc3)cnn2c(N2CCOCC2)c1C	none
O=C(c1ccc2c3n(nc2c1)-c1ccc(Cl)cc1CO3)N1CCOCC1	none
O=C1NC(=S)/C(=C\c2ccc(-c3ccccc3Cl)o2)S1	none
COc1cccc(-n2sc3c(c2=S)-c2cc(OC)ccc2NC3(C)C)c1	none
c1ccc(-c2nnc(CSc3ccc4c(c3)OCCO4)o2)cc1	DYRK1A inh 53.8 | Dyrk1A artifact inactive
NC(N)=NC(=O)c1nc(Cl)c(N2CCCCCC2)nc1N	none (no result: GSK3B inh)
COc1ccc(CN(C)CC(=O)Nc2cccc(S(=O)(=O)N(C)c3ccccc3)c2)c(OC)c1	none (no result: GSK3B inh)
CCC1COCCS(=O)(=O)N1Cc1cccc(Cl)c1 (stereo unspecified)	none
O=C(COc1ccccc1)Nc1cccc(-c2nn[nH]n2)c1	DYRK1A inh 70.4 | Dyrk1A artifact inactive
COc1cc(/C=C2\SC(=S)N(NC(=O)c3ccc(O)c(OC)c3)C2=O)ccc1O	none
O=C1CCN(CCCc2ccccc2)CCN1[C@H](CO)c1ccccc1	DYRK1A inh 50.9 | Dyrk1A artifact inactive
O=C(O)c1ccc(/C=N/Nc2cccc(C(F)(F)F)c2)cc1	none (no result: GSK3B inh, GSK3A inh)
CCOC(=O)c1[nH]ncc1CN1CCc2ccc(NC(=O)C3CCCO3)cc2C1 (stereo unspecified)	none
O=C(Nc1ccc(Cl)c(Cl)c1)Nc1nccs1	none
CCC(=O)Nc1cccc(-c2cn3ccccc3n2)c1	none
COc1cc(/C=C2\SC(=Nc3ccccc3)NC2=O)cc(Cl)c1O	DYRK1A inh 51.5 | Dyrk1A artifact inactive
CC12CCC(C(=O)Nc3nc4ccc(Br)cc4s3)(OC1=O)C2(C)C (stereo unspecified)	DYRK1A inh 81.8 | Dyrk1A artifact inactive
O=C(O)c1ccc(/C=N/Nc2ccc(C(F)(F)F)cn2)cc1	DYRK1A inh 54.0 (no result: GSK3A inh, STK33 kinase inh) | Dyrk1A artifact inactive
Cc1cc(NCCCN2CCOCC2)n2ncc(-c3ccc(Cl)cc3)c2n1	none
O=C(Nc1cccc2nsnc12)c1ccc2c(c1)OCO2	DYRK1A inh 54.0 | Dyrk1A artifact inactive
COc1cccc(N(CC(=O)N2CCCCCC2)S(C)(=O)=O)c1	none
CCOc1cccc(CN2CCN(Cc3ccc(C)o3)C(CCO)C2)c1O (stereo unspecified)	none
Clc1ccc2nc(COc3ccccc3)[nH]c2c1	DYRK1A inh 53.9 | Dyrk1A artifact inactive
C[N+](C)(CCOc1ccccc1)Cc1ccccc1 (tested in a mixture with another compound)	DYRK1A inh 92.3 | Dyrk1A artifact inactive
CN(C)CCCOC(=O)COc1ccc(Br)cc1	DYRK1A inh 68.5 | Dyrk1A artifact inactive
O=C(Nc1cccc2ncccc12)c1cc([N+](=O)[O-])ccc1Cl	none
CCNc1nc(N)nc(-c2cc(Cl)ccc2O)n1	DYRK1A inh 67.0, GSK3B inh -72.7, GSK3A inh 72.3, STK33 kinase inh 74.6 | Dyrk1A artifact inactive
O=C1C(=O)c2ccccc2C(O)=C1CC=C(Cl)Cl	DYRK1A inh 65.7 (no result: GSK3B inh, GSK3A inh, STK33 kinase inh) | Dyrk1A artifact inactive
O=C1c2c(O)ccc(O)c2C(=O)c2c(NCCNCCO)ccc(NCCNCCO)c21	DYRK1A inh 52.4, GSK3A inh 62.0, STK33 kinase inh 66.1 (no result: GSK3B inh) | Dyrk1A artifact inactive
O=c1cc(-c2ccccc2)oc2cc(O)c(O)c(O)c12	DYRK1A inh 57.3 (no result: GSK3B inh, GSK3A inh, STK33 kinase inh) | Dyrk1A artifact inactive
CCN1C(=O)/C(=C2/Sc3ccccc3N2CC)S/C1=N\c1ncn[nH]1	DYRK1A inh 61.0 | Dyrk1A artifact inactive
CCOc1ccc(C(C(=O)NCC2CCCO2)N(Cc2cccs2)C(=O)c2snc(C(N)=O)c2N)cc1 (stereo unspecified)	none
Nc1ccc(C(=O)Nc2nc3ccccc3s2)cc1	DYRK1A inh 56.4 | Dyrk1A artifact inactive
Cc1ccc(-c2onc3ccc(C=O)cc23)cc1	none
CC(=O)Nc1cccc(-c2cnc(N)c(C(=O)c3cccnc3)n2)c1	DYRK1A inh 88.2, GSK3A inh 88.5 (no result: GSK3B inh) | Dyrk1A artifact inactive
COc1ccc(C=C2C(=O)c3ccccc3C2=O)cc1O	DYRK1A inh 84.4 | Dyrk1A artifact inactive
CC(=O)N(CN1C(=O)c2ccccc2C1=O)c1cccc(C)c1	none
COc1ccc(/C=C2\SC(=S)N(C(C)C(=O)NC3C=CS(=O)(=O)C3)C2=O)cc1 (stereo unspecified)	DYRK1A inh 76.6 | Dyrk1A artifact inactive
O=c1c(O)c(-c2ccccc2)oc2cc(O)cc(O)c12	DYRK1A inh 74.8 (no result: GSK3B inh, GSK3A inh, STK33 kinase inh) | Dyrk1A artifact inactive
CC(=O)Nc1cccc(-c2nn[nH]n2)c1	none
C=CCNC(=S)Nc1ccc2cn[nH]c2c1	DYRK1A inh 70.0 | Dyrk1A artifact inactive
CC1=C(C(=O)OCc2ccc3c(c2)OCO3)C(c2ccc(F)cc2)NC(=O)N1 (stereo unspecified)	DYRK1A inh 70.2, GSK3A inh 50.9 | Dyrk1A artifact inactive
O=C(O)c1ccc(-c2ccc(/C=c3/sc4nc5ccccc5n4c3=O)o2)cc1Cl	DYRK1A inh 53.9 | Dyrk1A artifact inactive
